Bioassay records (PubChem BioAssay)
SR-BI uptake up = activators of SR-BI mediated HDL lipid uptake. CHO ldlA[mSR-BI] cells, DiI-HDL uptake fluorescence, 3 h; 100 = double the neutral-control signal. activation, % at 12.5 µM. actives 0.096% (n = 320,000). AID 504775;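 active = mean replicate activation of at least 60% and every replicate at or above 60%; inconclusive = mean or all-replicate condition met, but not both; inactive = mean below 60% and not all replicates reaching 60%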
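Material: SR-BI-overexpressing, LDLR-lacking CHO cells | Dosing: Single compound concentration, delivered by pin transfer | Probe or stimulus: Labelled HDL, 10 µg/mL | Signal: Bottom-read cell fluorescence after medium removal, ex 550/em 595 nm | Schedule: 3 h, 37 °C | Evaluation: HDL uptake via cellular fluorescence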
SMARCA2 act = increases SMARCA2 function in MMTV reporter cells; activation, % at 9.1 µM; AID 652017; MG213 cells, MMTV-luciferase reporter, dexamethasone, overnight; actives 1% (n = 370,000); in the data active = activation above about 7.8%
AHR activator = activators of human aryl hydrocarbon receptor; P35869; AHR-responsive luciferase reporter cells, luminescence; activation, % at 5 µM; actives 2.5% (n = 320,000); in the data active = activation above about 47%
CR mimetic SO = lowers age-related superoxide in aged yeast cells; superoxide response (% of plate mean), % at 10 µM; S. cerevisiae aged cells, superoxide DHE fluorescence; hits give low values; actives 0.18% (n = 330,000);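 active = superoxide response under a set limit, about three screen SD below normal, cut at about 65% in these data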;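 note: yeast aged for seven days with compound at 30 °C before DHE staining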
Lipid droplet = modulators of hepatic lipid droplet formation. AML12 mouse hepatocytes, oleate lipid droplets, BODIPY imaging. inhibition, % at 6.5 µM. actives 0.4% (n = 240,000);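 active = lipid droplet intensity inhibited by at least 50%, with more than 500 cells counted; inconclusive = wells with under 300 cells, treated as cytotoxic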
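Test system: AML12 hepatocytes (mouse); reagent: oleate loading, 100 µM; dosing: one dose, 6.5 µM compound; incubation: overnight exposure; signal: fluorescence imaging, 20x objective, two fields per well; read-out basis: % inhibition of corrected integrated BODIPY droplet signal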
SR-BI DiI inh = inhibitors of mouse SR-BI mediated HDL lipid uptake. inhibition, % at 12.5 µM. Q61009. ldlA[mSR-BI] CHO cells, DiI-HDL uptake fluorescence, 3 h. AID 488896. actives 0.96% (n = 320,000);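 active = mean replicate inhibition of at least 70% and a set share of replicates each scoring 70 or more; inconclusive = meets just one of the two criteria; inactive = fails both criteria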
Target sequence (Q61009 whole entry, looked up): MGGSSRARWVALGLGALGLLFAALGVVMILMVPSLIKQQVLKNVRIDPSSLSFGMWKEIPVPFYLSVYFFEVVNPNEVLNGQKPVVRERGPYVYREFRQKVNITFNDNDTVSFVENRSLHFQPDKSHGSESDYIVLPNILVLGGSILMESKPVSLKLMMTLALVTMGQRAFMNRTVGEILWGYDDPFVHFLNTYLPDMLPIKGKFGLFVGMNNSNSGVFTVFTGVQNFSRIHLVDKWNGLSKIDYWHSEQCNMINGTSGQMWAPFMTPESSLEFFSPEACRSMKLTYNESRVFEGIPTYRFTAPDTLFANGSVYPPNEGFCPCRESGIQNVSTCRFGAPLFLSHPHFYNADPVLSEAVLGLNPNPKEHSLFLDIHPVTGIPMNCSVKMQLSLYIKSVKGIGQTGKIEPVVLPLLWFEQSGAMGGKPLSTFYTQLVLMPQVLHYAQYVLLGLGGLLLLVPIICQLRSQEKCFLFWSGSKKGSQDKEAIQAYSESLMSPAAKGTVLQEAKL
Numbers stand for hits; n = inactive; u = inconclusive; x = not tested or not shown. In the library only some 4.3% were active in any assay of this set; here they are far more common.

SMILES	SR-BI uptake up	SMARCA2 act	AHR activator	CR mimetic SO	Lipid droplet	SR-BI DiI inh
CCCCc1c(-c2ccccc2OC)ncn1Cc1ccccc1F	x	n	x	x	x	x
Cc1ccc(-c2cc(-c3ccccc3)no2)c(O)c1	n	n	n	n	n	n
COc1cc(/C=C(/C#N)c2ccc(F)cc2)ccc1Oc1ccc([N+](=O)[O-])cn1	n	n	n	n	n	85
CCN1CCN(C(=O)c2sc3ncnc(N4CCc5ccccc5C4)c3c2C)CC1	n	n	48.9	n	n	n
CCOc1ccccc1C(=O)NC(C)c1ccc(-n2ccnc2)cc1 (configuration not stated)	n	n	65	n	n	n
O=C(O)C(=O)/C(=C\c1cccc2ccccc12)c1ccc2ccccc2n1	x	n	n	n	x	x
CCOc1ccc(-n2c(COc3ccc(Cl)cc3)nnc2SCC(=O)Nc2ccc(OCc3ccccc3)cc2)cc1	x	n	x	x	x	x
Cc1cccc2c(N=Nc3ccc(S(=O)(=O)Nc4ccc(Cl)cc4)cc3[N+](=O)[O-])c(O)[nH]c12	n	n	n	n	n	97
Cc1cc(NS(=O)(=O)c2ccc(Nc3nc(-c4ccc(C)c(C)c4)cs3)cc2)no1	n	n	n	n	n	n
Cc1csc(NC(=O)c2cnc3ccccc3n2)n1	n	n	57.1	n	n	n
COc1cccc(N2CCN(CC(=O)NCc3c(F)cccc3F)CC2)c1	x	n	x	x	x	x
O=C(c1ccccc1-c1nc(-c2ccc(F)cc2)no1)N1CCCC1	n	n	50	n	x	n
CC(=O)C1=C(C)N(Cc2ccc(F)cc2)C(=S)NC1c1ccc(Cl)cc1 (configuration not stated)	x	n	x	x	x	x
Cc1ccccc1S(=O)(=O)N(C)C[C@@H]1OCc2cn(nn2)CCCC(=O)N([C@@H](C)CO)C[C@H]1C	x	n	x	x	x	x
N/C(=N\c1nc2ccccc2o1)NC(=O)c1ccc(Cl)cc1	n	n	67.5	n	n	n
Cc1cccc2nc(-c3cccc(NC(=O)Cc4ccccc4)c3)cn12	n	13	n	n	n	n
CC(C)(C)c1ccc(S(=O)(=O)N2CCCC(C(=O)N3CCN(Cc4ccccc4)CC3)C2)cc1 (configuration not stated)	x	n	x	x	x	x
CCCCC(=O)Nc1cc(OCC)c(NC(=S)NC)cc1OCC	n	n	71.2	n	n	n
N#CCCN/N=C(/Cc1nc2ccccc2[nH]1)c1ccc(Cl)cc1	x	x	48	n	n	x
CCCCNC(=O)CCn1c(=O)c2ccccc2n(CC(=O)NCCc2ccc(OC)c(OC)c2)c1=O	x	n	n	n	n	x
COc1ccc(NC(=O)CSc2nc(N)c(C(=O)Nc3ccc(N(C)C)cc3)s2)cc1	n	x	50	n	n	n
Cn1cc(CC(=O)NCc2ccc(F)cc2)c2ccccc21	n	n	n	n	x	n
C#CCNC(=O)C[C@H]1C[C@@]2(C(=O)OC)C(=C[C@H](C(C)C)O[C@@H]2C2CC2)N(Cc2ccccc2)C1=O	x	n	x	x	x	x
Cc1ccc(-c2cc(-c3ccccc3)nc(Cl)n2)cc1	n	n	n	n	x	n
COc1ccc(CCNC(=O)C(=O)c2c[nH]c3ccccc23)cc1OC	n	n	x	n	n	n
SMILES	SR-BI uptake up	SMARCA2 act	AHR activator	CR mimetic SO	Lipid droplet	SR-BI DiI inh
Cc1c(Nc2nc3ccccc3nc2NS(=O)(=O)c2cccc(Cl)c2)c(=O)n(-c2ccccc2)n1C	n	n	n	n	n	n
O=C1C2C(CC3c4ccccc4CCN32)CN1c1ccccc1 (configuration not stated)	x	n	x	x	x	x
COC(=O)c1cc2c(c3c4cc(F)ccc4n(S(=O)(=O)c4ccccc4)c13)C(=O)N(C)C2	x	n	x	x	x	x
Cc1ccc(S(=O)(=O)N2CCCC2C(=O)N2CCN(c3ccccc3)CC2)cc1C (configuration not stated)	x	n	x	x	x	x
COc1ccc2oc(C(=O)Nc3ccccn3)c(C)c2c1	n	n	72	n	n	n
COc1ccc(-c2nn(-c3ccccc3)cc2/C=N/O)cc1	n	n	n	n	x	n
COc1ccc(C2C(C(=O)N3CCN(c4ccccn4)CC3)CCC(=O)N2c2ccc(OC)cc2)cc1 (configuration not stated)	n	n	n	n	n	n
O=C(NCCN1CCCCCC1)c1ccc(CS(=O)(=O)c2ccc(Br)cc2)o1	n	x	n	n	n	n
COC(=O)[C@]12C[C@H](CC(=O)NCCCN3CCCC3=O)C(=O)N(CCc3ccc(OC)c(OC)c3)C1=C[C@H](C(C)(C)C)O[C@@H]2C	x	n	x	x	x	x
Cc1ccc(C)c(N2CCN(C(=S)Nc3ccc4nc(N5CCOCC5)cc(C)c4c3)CC2)c1	n	n	n	n	n	87.0
Brc1ccc(-c2nc(-c3ccncc3)no2)o1	n	n	n	n	n	n
Cc1cc(O)c(C2=Nc3ccccc3SC(c3ccc(Cl)cc3)C2)c(=O)o1 (configuration not stated)	n	n	n	n	n	n
N#Cc1ccc(Cn2ccc3ccc(-c4ccc5ccn(C(=O)c6ccccc6)c5c4)cc32)cc1	x	n	x	x	x	x
C/C(=N/NC(N)=S)c1ccc(Br)s1	n	n	n	n	n	u
COC(=O)c1cc(-c2cc(Cl)cc(Cl)c2)c(=O)n2c1CCC2	x	n	x	x	x	x
COC(=O)c1cc(C(=O)OC)cc(-n2c(C)cc(C(=O)CC#N)c2C)c1	n	n	n	n	n	76.3
CCN(CC)C(=O)c1[nH]cnc1C(=O)Nc1ccc(OC)cc1	n	n	65	n	n	n
COc1cc(-c2cc(-c3ccccc3)nc(SCC(=O)Nc3nccs3)c2C#N)cc(OC)c1OC	n	n	n	n	x	n
N/C(=N\OC(=O)c1ccc(Cl)cc1Cl)c1ccccc1	n	n	82	n	x	n
O=C(NCc1nc(-c2ccccc2)no1)c1ccc(Br)o1	n	n	n	n	n	n
NC(=O)CCn1c(C(=O)c2cc(Cl)c(N)c(Cl)c2)c2ccccc2[n+]1[O-]	n	n	76.3	n	n	n
O=c1cnn(-c2ccccc2)c(-c2ccccc2)c1	n	n	50	n	x	n
O=S(=O)(NCCN1CCCC1)c1ccc(Br)cc1	62.0	n	n	n	n	n
O=C(O)c1cc(C(=O)O)cc(N2C(=O)c3ccccc3C2=O)c1	x	n	x	x	x	x
O=C(NNc1nc2cc3c(cc2s1)OCO3)c1ccc(F)cc1	n	n	60	n	n	n
SMILES	SR-BI uptake up	SMARCA2 act	AHR activator	CR mimetic SO	Lipid droplet	SR-BI DiI inh
O=C(Nc1ccccc1)c1cc(N2CCOCC2)nc2ccccc12	n	n	58.3	n	x	n
COC(=O)C1=C(C)N(Cc2cccc(C(F)(F)F)c2)C(=NCc2ccccc2C(F)(F)F)NC1c1ccc(Cl)cc1 (configuration not stated)	x	n	x	x	x	x
COCCOC(=O)C(C#N)c1nc2ccccc2nc1N1CCN(Cc2ccccc2)CC1 (configuration not stated)	n	x	n	n	n	n
CC(=O)Nc1nc2cc3c(cc2s1)OCO3	n	n	54	n	x	n
Cc1cc(O)c2c(c1O)C(=O)[C@]13C(=C2O)C(=O)[C@@H]2[C@@H](O)[C@H]1[C@@H]1[C@H](O)[C@H]3C(=O)C3=C(O)c4c(O)cc(C)c(O)c4C(=O)[C@]312	n	x	n	n	x	94.9
COc1cc2c(cc1NC(=O)C1CCCO1)oc1ccccc12 (configuration not stated)	n	n	n	n	n	76
COc1ccccc1/C=N/Nc1cc(N(C)C)nc(N(C)C)n1	n	n	n	n	n	n
CC(C)CN(CC(C)C)C(=O)CSc1nc2cccnc2n1C	x	n	x	x	x	x
